Laboratory results published in ChEMBL document CHEMBL4610084, “Antibacterial and ATP Synthesis Modulating Compounds from Salvia tingitana” (2020).
≈ marks a conversion by molar mass, not a printed value.

Key:
Staphylococcus hominis = assay: Antibacterial activity against Methicillin-resistant Staphylococcus hominis MB124 after 24 hrs by microdilution assay; assay type: functional; settings: MB124, 24 h
Outline: (§1)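 Broth microdilution MIC, run as in an earlier cited report. Strains are clinical isolates identified by standard methods and MALDI-TOF; E. faecalis MB19 and MB51 are Ligurian seawater isolates. Highest concentration tested was 128 μg/mL. MICs are given in μg/mL and μM, with oxacillin and vancomycin as reference antibiotics.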

Enterococcus faecalis [1] = assay: Antibacterial activity against Vancomycin resistant Enterococcus faecalis MB51 after 24 hrs by microdilution assay; assay type: functional; settings: MB51, 24 h; outline: as §1
Staphylococcus simulans = assay: Antibacterial activity against Staphylococcus simulans MB94 after 24 hrs by microdilution assay; assay type: functional; settings: MB94, 24 h
Outline: (§2)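 Broth microdilution MIC against clinical or seawater-isolated strains (identified by standard procedures and MALDI-TOF), with compound solutions and testing as in earlier work. MIC reported in μg/mL and μM.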

Bos taurus = species: Bos taurus; assay: Modulation of ATP synthase in bovine rod outer segments assessed as inhibition of ATP production at 80 ug/ml in presence of Ap5A adenylate kinase inhibitor by luciferin/luciferase chemiluminescent method relative to control
Outline: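 Bovine rod OS (5 μg) preincubated 5 min at 37 °C in Tris/HCl pH 7.4 with KCl, EGTA, MgCl2, 0.6 mM ouabain, 0.25 mM Ap5A, 5 mM KH2PO4, 20 mM succinate, 0.35 mM NADH and ampicillin. Synthesis started with 0.1 mM ADP and stopped with perchloric acid. ATP read by luciferin/luciferase luminescence. Samples at 80 μg/mL; 30 μM resveratrol as positive control. Triplicates, ANOVA/Bonferroni.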

Enterococcus faecalis [2] = assay: Antibacterial activity against Vancomycin resistant Enterococcus faecalis MB19 after 24 hrs by microdilution assay; assay type: functional; settings: MB19, 24 h; outline: as §1
Enterococcus faecium [3] = assay: Bacteriostatic activity against Enterococcus faecium MB152 assessed as ratio of reduction in bacterial growth by measuring order of magnitude at 4 times MIC by time kill assay; assay type: functional
Outline: (§3)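 Time-kill curves: viable cell counts of susceptible strains recorded with or without compound at 4 × MIC.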

Enterococcus avium = assay: Antibacterial activity against Enterococcus avium MB119 after 24 hrs by microdilution assay; assay type: functional; settings: MB119, 24 h; outline: as §2
[4] = system: Staphylococcus epidermidis; assay: Antibacterial activity against Methicillin-resistant Staphylococcus epidermidis MB165 after 24 hrs by microdilution assay; assay type: functional; settings: MB165, 24 h; outline: as §1
Enterococcus faecium [5] = assay: Antibacterial activity against Enterococcus faecium MB2 after 24 hrs by microdilution assay; assay type: functional; settings: MB2, 24 h; outline: as §2
Staphylococcus aureus [6] = assay: Bacteriostatic activity against Methicillin-resistant Staphylococcus aureus MB18 assessed as ratio of reduction in bacterial growth at 4 times MIC by time kill assay; assay type: functional
Enterococcus faecium [7] = assay: Antibacterial activity against Enterococcus faecium MB152 after 24 hrs by microdilution assay; assay type: functional; settings: MB152, 24 h; outline: as §2
[8] = system: Enterococcus casseliflavus; assay: Antibacterial activity against Vancomycin resistant Enterococcus casseliflavus MB159 after 24 hrs by microdilution assay; assay type: functional; settings: MB159, 24 h; outline: as §1
Staphylococcus warneri = assay: Antibacterial activity against Methicillin-resistant Staphylococcus warneri MB74 after 24 hrs by microdilution assay; assay type: functional; settings: MB74, 24 h; outline: as §1
Enterococcus faecium [9] = assay: Antibacterial activity against Enterococcus faecium MB3 after 24 hrs by microdilution assay; assay type: functional; settings: MB3, 24 h; outline: as §2
[10] = system: Staphylococcus haemolyticus; assay: Antibacterial activity against Methicillin-resistant Staphylococcus haemolyticus MB115 after 24 hrs by microdilution assay; assay type: functional; settings: MB115, 24 h; outline: as §1
[11] = system: Staphylococcus saprophyticus; assay: Antibacterial activity against Staphylococcus saprophyticus MB41 after 24 hrs by microdilution assay; assay type: functional; settings: MB41, 24 h; outline: as §2
[12] = system: Staphylococcus epidermidis; assay: Antibacterial activity against Methicillin-resistant Staphylococcus epidermidis MB169 after 24 hrs by microdilution assay; assay type: functional; settings: MB169, 24 h; outline: as §1
Enterococcus faecalis [13] = assay: Bacteriostatic activity against Enterococcus faecalis MB1 assessed as ratio of reduction in bacterial growth at 4 times MIC by time kill assay; assay type: functional; outline: as §3
Enterococcus faecalis [14] = assay: Antibacterial activity against Enterococcus faecalis MB76 after 24 hrs by microdilution assay; assay type: functional; settings: MB76, 24 h; outline: as §1
Staphylococcus aureus [15] = assay: Antibacterial activity against Methicillin-resistant Staphylococcus aureus MB18 after 24 hrs by microdilution assay; assay type: functional; settings: MB18, 24 h; outline: as §1
[16] = system: Staphylococcus epidermidis; assay: Bacteriostatic activity against Staphylococcus epidermidis MB165 assessed as ratio of reduction in bacterial growth at 4 times MIC by time kill assay; assay type: functional; outline: as §3
Enterococcus gallinarum = assay: Antibacterial activity against Vancomycin resistant Enterococcus gallinarum MB111 after 24 hrs by microdilution assay; assay type: functional; settings: MB111, 24 h; outline: as §1
[17] = system: Staphylococcus lugdunensis; assay: Antibacterial activity against Staphylococcus lugdunensis MB96 after 24 hrs by microdilution assay; assay type: functional; settings: MB96, 24 h; outline: as §2
Enterococcus durans = assay: Antibacterial activity against Enterococcus durans MB113 after 24 hrs by microdilution assay; assay type: functional; settings: MB113, 24 h; outline: as §2
Enterococcus faecalis [18] = assay: Antibacterial activity against Vancomycin resistant Enterococcus faecalis MB1 after 24 hrs by microdilution assay; assay type: functional; settings: MB1, 24 h; outline: as §1
Staphylococcus capitis = assay: Antibacterial activity against Methicillin-resistant Staphylococcus capitis MB71 after 24 hrs by microdilution assay; assay type: functional; settings: MB71, 24 h; outline: as §1
Staphylococcus aureus [19] = assay: Antibacterial activity against Methicillin-resistant Staphylococcus aureus MB188 after 24 hrs by microdilution assay; assay type: functional; settings: MB188, 24 h; outline: as §1

C=C[C@@](C)(O)CC[C@@H]1[C@@]2(C)CCCC(C)(C)[C@@H]2CC[C@@]1(C)O
MIC (Staphylococcus hominis): 104 µM (≈ 32.1 µg/mL) | MIC (Enterococcus faecalis [1]): 207 µM (≈ 63.9 µg/mL) | MIC (Staphylococcus simulans): 207 µM (≈ 63.9 µg/mL) | inhibition (Bos taurus): 70% | MIC (Enterococcus faecalis [2]): 104 µM (≈ 32.1 µg/mL) | Ratio (Enterococcus faecium [3]): 1 - 2 | MIC (Enterococcus avium): 207 µM (≈ 63.9 µg/mL) | MIC [4]: 207 µM (≈ 63.9 µg/mL) | MIC (Enterococcus faecium [5]): 104 µM (≈ 32.1 µg/mL) | Ratio (Staphylococcus aureus [6]): 1 - 2 | MIC (Enterococcus faecium [7]): 207 µM (≈ 63.9 µg/mL) | MIC [8]: 207 µM (≈ 63.9 µg/mL) | MIC (Staphylococcus warneri): 104 µM (≈ 32.1 µg/mL) | MIC (Enterococcus faecium [9]): 104 µM (≈ 32.1 µg/mL) | MIC [10]: 207 µM (≈ 63.9 µg/mL) | MIC [11]: 104 µM (≈ 32.1 µg/mL) | MIC [12]: 207 µM (≈ 63.9 µg/mL) | Ratio (Enterococcus faecalis [13]): 1 - 2 | MIC (Enterococcus faecalis [14]): 207 µM (≈ 63.9 µg/mL) | MIC (Staphylococcus aureus [15]): 104 µM (≈ 32.1 µg/mL) | Ratio [16]: 1 - 2 | MIC (Enterococcus gallinarum): 207 µM (≈ 63.9 µg/mL) | MIC [17]: 104 µM (≈ 32.1 µg/mL) | MIC (Enterococcus durans): 104 µM (≈ 32.1 µg/mL) | MIC (Enterococcus faecalis [18]): 104 µM (≈ 32.1 µg/mL) | MIC (Staphylococcus capitis): 104 µM (≈ 32.1 µg/mL) | MIC (Staphylococcus aureus [19]): 104 µM (≈ 32.1 µg/mL)
